# From PubChem
# Hits are enriched below; roughly 3% of the tested compounds scored in any of these assays.
# PfHsp90 set2 = inhibits growth of yeast expressing Plasmodium falciparum Hsp90; S. cerevisiae expressing PfHsp90, BacTiter-Glo ATP, 48 h; yeast lacking PDR1 and PDR3 efflux regulators; inhibition, % at 9.4 µM; hit rate 0.32% among 310,000;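 active = every replicate shows inhibition above about 80%, whatever the replicate mean, limit read from the data; inconclusive = mean inhibition reaches the set limit but some replicate falls short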;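 also: 0% = DMSO neutral controls and 100% = 20 µM radicicol positive controls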
# T cruzi repl = T. cruzi replication inhibition. T. cruzi beta-gal in NIH3T3, luminescence, 90 h. inhibition, % (concentration not given with the values). hit rate 1.4% among 300,000;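 active = mean inhibition across valid replicates above about 55%, limit read from the data; inconclusive = mean below that limit but half or more replicates reach it; inactive = mean below it, under half of replicates reach it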;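 also: signal also drops with host cell toxicity which is not excluded here; 0% = plate median of DMSO wells and 100% = zero luminescence signal; higher percent means less beta-gal luminescence so fewer parasites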
#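 System: mouse NIH/3T3 fibroblasts infected with β-gal-expressing T. cruzi Tulahuen C4 / Input: NIH/3T3 cells, 5,000 per well / Buffer or medium: Low-serum DMEM with 2% FBS / Probe or stimulus: 5000 reporter trypomastigotes per well / Schedule: ≥90 h infection period, 3 h prior cell attachment / Measured by: GalScreen luminescence, 60 min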
# PvdQ acylase = P. aeruginosa PvdQ acylase inhibition. inhibition, % at 10 µM. hit rate 0.063% among 340,000. purified PvdQ acylase, fluorescence plate reader; in the data active = inhibition above about 30%, passing the limit was not always enough; inconclusive = no clear call, values can overlap the other calls;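 also: 0% = vehicle neutral wells and 100% = reference inhibitor wells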
# CaV13 ICDI inh = Primary screen for inhibitors of IQ motif and Ca2+-dependent inactivation inhibitor domain binding in CACNA1D, Förster resonance energy transfer in living cells, …. HEK cells, CFP/YFP FRET ICDI-IQ, plate reader, 10 min; percent FRET-ratio fall versus neutral wells. inhibition, % at 12.3 µM. hit rate 0.098% among 340,000. AID 743397;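 active = mean replicate inhibition of at least 30% and at least 1% of replicates passing that level; inconclusive = only one of the two criteria is met; inactive = neither criterion is met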;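 also: 0% = median of the neutral control wells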
# Glyco luc inh = N-linked glycosylation inhibition. AID 588692. D54 ERlucT glycosylation luciferase reporter, 24 h; percent of 100 nM tunicamycin response. hit rate 0.23% among 360,000. reporter increase, % at 12.5 µM;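 active = mean luciferase reporter signal, scaled so untreated is 0 and the glycosylation-blocking control 100, at or above a set limit in every replicate; inconclusive = mean reaches the limit but not every replicate does; inactive = mean below the limit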;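 also: luciferase carries N-glycosylation sites so blocking glycosylation raises the light; 0% = median of neutral control wells and 100% = median of 100 nM tunicamycin wells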
# HSF-1 act = increases HSF-1 driven luciferase reporter signal; NIH3T3-HGL HSF-1 luciferase reporter, MG132, 8 h; 100% = twice DMSO control signal; activation, % at 9 µM; hit rate 1.7% among 300,000; AID 504408;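 active = mean replicate activation of at least 50% with a set share of replicates each reaching 50%; inconclusive = only one of those two conditions met; inactive = mean below 50% and too few replicates reaching it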;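 also: 0% = median of the neutral control wells and 100% = twice that signal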
# * hit, by the source's call; u = inconclusive; x = no result given.
SMILES,PfHsp90 set2,T cruzi repl,PvdQ acylase,CaV13 ICDI inh,Glyco luc inh,HSF-1 act
O=C(N/N=C/c1cc2c(cc1Br)OCO2)c1ccccn1,x,-12,x,-21,-2,60*
COC(=O)c1cc(C(=O)c2c(C)cc3ccccn23)cc([N+](=O)[O-])c1,-7,18,-9,-3,u,17
Cn1cc(C(C[N+](=O)[O-])c2ccccc2)c2ccccc21 (stereo not given),-16,20,-15,-4,13,9
CNC[C@H]1OCc2cnnn2CCCC(=O)N([C@@H](C)CO)C[C@@H]1C,x,x,x,-6,x,x
O=C(COC(=O)c1n[nH]c2ccccc12)NC(=O)NC1CCCCC1,-3,4,-7,-4,3,52*
O=C(C(=O)N1CCC(c2ccccc2)CC1)c1ccc(F)c(F)c1,x,x,x,-6,x,x
O=C(OCC(=O)N1CCN(C(=O)c2ccco2)CC1)c1cc(-c2cccc(Br)c2)nc2ccccc12,100*,-5,2,-5,0,14
Nc1ccc(CSc2ccc(Cl)cc2)c(Cl)c1,19,x,0,-2,-5,x
O=C(Nc1nccs1)c1ccc(-c2ccc(F)cc2)o1,-9,19,-5,-17,-1,73*
COc1ccccc1-c1cc(C(F)(F)F)nc(NCc2cccs2)n1,-24,4,1,-5,-2,-38
Cc1cc(C)n(-c2nc(SCCN(C)C)c3c4c(sc3n2)COC(C)(C)C4)n1,x,65*,6,-7,-5,-6
Cc1cc(F)c(F)c(C(=O)N2CCOCC2)c1Cl,3,-8,-10,-6,0,62*
Cc1cc(=O)oc2c(CN3CCN(CCO)CC3)c(O)ccc12,6,-6,-7,-2,1,-5
Cc1ccc(-c2nn(-c3ccccc3)cc2CNCc2ccccc2)cc1,-14,62*,-19,-5,-5,14
O=C(NCc1ccc(F)cc1)c1cccc2c1C(=O)c1ccc(Cl)cc1S2(=O)=O,x,x,x,22,x,x
CCOC(=O)[C@]12CCC=C1N(Cc1ccco1)C(=O)[C@H](CC(=O)NCC13CC4CC(CC(C4)C1)C3)C2,x,x,x,-5,x,x
COc1ccc(NC(=S)NC(NC(=O)c2ccccc2Cl)C(Cl)(Cl)Cl)c([N+](=O)[O-])c1 (stereo not given),17,12,-7,-10,1,28
O=C(NCc1ccccc1)[C@H]1CCCN1C(=O)[C@H]1CCCN1C(=O)c1ccccc1,x,x,x,-11,x,x
COc1ccccc1-c1noc2c1C(=O)N(Cc1cn(C3CCCC3)nn1)CC2,x,x,x,-6,x,x
CC1=NN(c2ccccc2)C(=O)/C1=C\C=C\c1ccccc1,x,-4,x,-16,11,98*
O=C(NC(=S)Nc1ccc(CN2CCOCC2)cc1)c1ccc([N+](=O)[O-])cc1,14,-5,-13,-18,1,-4
CN1CCN(NC(=O)/C=C/c2ccc(Br)cc2)CC1,-1,24,-5,x,x,82*
C/C(N)=C(/C#N)C(=O)CSc1nc(-c2ccccc2)c(-c2ccccc2)o1,-10,59*,-9,-5,-1,5
Cc1cn(Cc2ccccc2Cn2cc(C)c(=O)[nH]c2=O)c(=O)[nH]c1=O,-5,-9,11,-5,-1,71*
CCc1ccccc1NS(=O)(=O)c1cc2c3c(c1)CCN3C(=O)CC2,-21,10,-13,-6,1,62*
SMILES,PfHsp90 set2,T cruzi repl,PvdQ acylase,CaV13 ICDI inh,Glyco luc inh,HSF-1 act
CCOC(=O)C1CSCCS(=O)(=O)N1Cc1ccc(C)cc1 (stereo not given),x,x,x,-5,x,x
COc1ccccc1OCCC(=O)OCC(=O)c1c(N)n(C)c(=O)n(C)c1=O,4,13,32*,1,0,6
C[C@H](CO)N1C[C@H](C)[C@H](CN(C)C(=O)C2CC2)OCc2cnnn2CCCC1=O,x,x,x,-4,-1,x
CCOc1ccc(-c2nc(CSc3nnc(N)s3)cs2)cc1,-23,6,4,x,-4,62*
C=C1SC(Nc2c(C)cc(C)cc2C)=NC12CCCCC2,7,67*,-5,-5,-8,-57
O=C(Nc1nc2ccc(Cl)cc2s1)C1CCCO1 (stereo not given),-4,32,2,x,-4,-13
